Assay results reported in ChEMBL document CHEMBL5614410, “Design, Synthesis, and Evaluation of p53Y220C Acetylation Targeting Chimeras (AceTACs)” (J Med Chem, 2024).
pEC50: −log10 of the molar value. Calls of active or inactive are those of the source. The rule behind the calls is not given here.

What was measured:
NCI-H1299 [1] = test: Antiproliferative activity against human NCI-H1299 cells expressing p53Y220C mutant assessed as reduction in cell viability incubated for 3 days by WST-8 assay; format: functional
Procedure, shortened: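 NCI-H1299 p53Y220C cells were exposed to compound over a concentration range for 72 h, in some runs after 72 h of control or p300 siRNA, before the viability read-out. Values are mean ± SD of three independent experiments.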

[2] = system: CREB-binding protein/Histone acetyltransferase p300/Cellular tumor antigen p53 (Homo sapiens), P04637+Q09472+Q92793 [Y220C]; test: AceTAC activity at FLAG-tagged p53Y220C mutant (unknown origin) expressed in human NCI-H1299 cells expressing p300/CBP assessed as increase in p53 acetylation at lysine 382 residue at 10 uM pretreated for 2 hrs with p300/CBP bromodomain binder, 4-(2-(5-(3,5-dimethylisoxazol-4-yl)-2-(3-fluoro-4-methoxyphenethyl)-1H-benzo[d]imidazol-1-yl)ethyl)morpholine followed by incubation with compound for 18 hrs by western blot analysis; format: cell-based
[3] = system: CREB-binding protein/Histone acetyltransferase p300/Cellular tumor antigen p53 (Homo sapiens), P04637+Q09472+Q92793 [Y220C]; test: AceTAC activity at FLAG-tagged p53Y220C mutant (unknown origin) expressed in human NCI-H1299 cells expressing p300/CBP assessed as stabilization of protein by measuring increase in aggregation temperature at 100 uM incubated for 1 hr at 32 to 50 degC by CETSA analysis; format: cell-based
Procedure, shortened: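 For CETSA, NCI-H1299 (p53Y220C) stable cells were treated with DMSO or 100 μM compound for 1 h, then heated at 32 to 50 °C. Soluble p53 was detected by Western blot. Representative of at least two independent experiments.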

[4] = system: CREB-binding protein/Histone acetyltransferase p300/Cellular tumor antigen p53 (Homo sapiens), P04637+Q09472+Q92793 [Y220C]; test: AceTAC activity at FLAG-tagged p53Y220C mutant (unknown origin) expressed in human NCI-H1299 cells expressing p300/CBP assessed as increase in p53 acetylation at lysine 382 residue at 10 uM incubated for 24 hrs by western blot analysis relative to control; format: cell-based
Procedure, shortened: (§1)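 NCI-H1299 (p53Y220C) cells were treated at 0.1–10 μM (0.1, 0.3, 1, 3 or 10 μM) for 24 h. Lysates were Western blotted for p53 and p53K382ac, with vinculin as loading control. p53K382ac was normalised to total p53Y220C and quantified from two or three independent experiments.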

U2OS = test: Cytotoxicity against human U2OS cells harboring wild type p53 assessed as inhibition of cell growth incubated for 72 hrs by WST-8 assay; format: toxicity, cell-based
Procedure, shortened: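 U2OS (WT p53) or normal prostate PNT2 cells were treated for 72 h at the indicated concentrations. Viability is mean ± SD of technical triplicates from two biological experiments.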

NCI-H1299 [5] = test: Inhibition of colony formation in human NCI-H1299 cells expressing p53Y220C mutant at 1 uM incubated for 14 days by crystal violet staining based analysis; format: functional, cell-based; settings: time 14.0 day
Procedure, shortened: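 Clonogenic assay in NCI-H1299 (p53Y220C) cells exposed to DMSO or 1, 3 or 10 μM for 14 days. Colonies were fixed and stained with crystal violet. Images are representative of two independent experiments.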

[6] = system: CREB-binding protein/Histone acetyltransferase p300/Cellular tumor antigen p53 (Homo sapiens), P04637+Q09472+Q92793 [Y220C]; test: (§2) AceTAC activity at FLAG-tagged p53Y220C mutant (unknown origin) expressed in human NCI-H1299 cells expressing p300/CBP assessed as increase in p53 acetylation at lysine 382 residue incubated for 24 hrs by western blot analysis; format: cell-based; procedure, shortened: as §1
[7] = biological target: CREB-binding protein/Histone acetyltransferase p300/Cellular tumor antigen p53 (Homo sapiens, UniProt P04637+Q09472+Q92793, Y220C); test: as §2; format: cell-based; procedure, shortened: as §1
[8] = system: CREB-binding protein/Histone acetyltransferase p300/Cellular tumor antigen p53 (Homo sapiens), P04637+Q09472+Q92793 [Y220C]; test: AceTAC activity at FLAG-tagged p53Y220C mutant (unknown origin) expressed in human NCI-H1299 cells expressing p300/CBP assessed as BAX mRNA expression at 3 uM incubated for 24 hrs by RT-PCR analysis; format: cell-based
Procedure, shortened: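 NCI-H1299 p53Y220C cells were treated with DMSO or compound at 3 μM for 24 h. mRNA of p53-target genes was measured by RT-qPCR, normalised to GAPDH and expressed relative to DMSO control. Values are mean ± SD of three independent experiments.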

[9] = system: CREB-binding protein/Histone acetyltransferase p300/Cellular tumor antigen p53 (Homo sapiens), P04637+Q09472+Q92793 [Y220C]; test: AceTAC activity at FLAG-tagged p53Y220C mutant (unknown origin) expressed in human NCI-H1299 cells expressing p300/CBP assessed as increase in p53 acetylation at lysine 382 residue at 3 uM incubated for 24 hrs by western blot analysis; format: cell-based; procedure, shortened: as §1
[10] = system: CREB-binding protein/Histone acetyltransferase p300/Cellular tumor antigen p53 (Homo sapiens), P04637+Q09472+Q92793 [Y220C]; test: AceTAC activity at p53Y220C mutant in human BXPC-3 cells expressing p300/CBP assessed as increase in p53 acetylation at lysine 382 residue incubated for 24 hrs by western blot analysis; format: cell-based; settings: dose 1-10 µM
Procedure, shortened: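 BxPC3 or NUGC-3 cells, which express p53Y220C endogenously, were treated with DMSO or compound at 1, 3 or 10 μM for 24 h. Lysates were Western blotted for p53 and p53K382ac, with vinculin as loading control. Representative of two independent experiments.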

[11] = system: CREB-binding protein/Histone acetyltransferase p300/Cellular tumor antigen p53 (Homo sapiens), P04637+Q09472+Q92793 [Y220C]; test: Induction of interaction between FLAG-tagged p53Y220C mutant (unknown origin) and p300/CBP expressed in human NCI-H1299 cells assessed as ternary complex formation at 10 uM incubated for 24 hrs by co-immunoprecipitation analysis; format: cell-based
Procedure, shortened: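 NCI-H1299 p53-null and p53Y220C cells were treated with DMSO or compound at 10 μM for 24 h. p53-FLAG pull-down was followed by Western blotting for associated p300. Representative of two independent experiments.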

NCI-H1299 [12] = test: Antiproliferative activity against human NCI-H1299 cells expressing p53Y220C mutant and transfected with p300 siRNA assessed as reduction in cell viability at 0.47 to 15 uM incubated for 3 days by WST-8 assay; format: functional, cell-based; settings: dose 0.47-15 µM, time 3.0 day
Procedure, shortened: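 NCI-H1299 p53Y220C cells were first transfected with p300 siRNA for 72 h, then exposed to compound across the concentration series for 72 h. Viability is mean ± SD from three independent experiments.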

[13] = Plasma concentration in Swiss albino mouse at 50 mg/kg, ip measured after 8 hrs by LC-MS/MS analysis; format: ADME, organism-based
Procedure, shortened: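 Swiss albino mice received a single 50 mg/kg intraperitoneal injection. Plasma levels were followed over 8 h. Each point is the mean ± SEM of three mice.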

[14] = system: CREB-binding protein/Histone acetyltransferase p300/Cellular tumor antigen p53 (Homo sapiens), P04637+Q09472+Q92793 [Y220C]; test: AceTAC activity at FLAG-tagged p53Y220C mutant (unknown origin) expressed in human NCI-H1299 cells expressing p300/CBP and transfected with control siRNA assessed as increase in p53 acetylation at lysine 382 residue at 1 to 10 uM incubated for 24 hrs by western blot analysis; format: cell-based; settings: dose 1-10 µM
Procedure, shortened: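 NCI-H1299 cells stably expressing p53Y220C were given control or p300 siRNA, then treated at 0, 1 or 10 μM for 24 h. Lysates were Western blotted for p53 and p53K382ac. The acetylation level was normalised to vinculin and quantified from two independent experiments.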

[15] = system: CREB-binding protein/Histone acetyltransferase p300/Cellular tumor antigen p53 (Homo sapiens), P04637+Q09472+Q92793 [Y220C]; test: Induction of interaction between FLAG-tagged p53Y220C mutant (unknown origin) and p300/CBP expressed in human NCI-H1299 cells at 10 uM pretreated for 2 hrs with p300/CBP bromodomain binder, 4-(2-(5-(3,5-dimethylisoxazol-4-yl)-2-(3-fluoro-4-methoxyphenethyl)-1H-benzo[d]imidazol-1-yl)ethyl)morpholine followed by incubation with compound for 18 hrs by co-immunoprecipitation analysis; format: cell-based
Procedure, shortened: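 NCI-H1299 (p53Y220C) cells were pretreated for 2 h with a 10 μM p53Y220C binder or a 10 μM p300 binder, then given compound at 3 μM for 18 h. p53-FLAG pull-down was followed by Western blot analysis.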

CCn1c2ccc(CNCCOCCOCCOCCC(=O)NCCOc3ccc(CCc4nc5cc(-c6c(C)noc6C)ccc5n4CCN4CCOCC4)cc3F)cc2c2ccc(-c3cc(C)cs3)cc21
GI50 (NCI-H1299 [1]; NCI-H1299, 72 h, time 3 day): 3000 nM
Activity (NCI-H1299 [1]; time 3.0 day): Dose-Dependent Effect
Activity [2]: inactive
ΔTm [3]: 4.3 °C
Activity [4]: 235%
GI50 (U2OS): > 10 µM
inhibition (NCI-H1299 [5]): Active
Activity [6]: Dose-Dependent Effect
pEC50 [7]: 5.82
Activity [8]: inactive
Activity [9]: Active
Activity [10]: Dose-Dependent Effect
Activity [11]: Active
Activity (NCI-H1299 [12]): inactive
concentration at 8 h [13]: > 400 nM
Activity [14]: Active
Activity [15]: inactive
